CDK5 inh = CDK5/p35 (human) kinase inhibition | AID 488839 | inhibition, % at 10 µM | Recombinant CDK5/p35, ADP-Glo luminescence, 60 min | 330,000 compounds, 0.01% hits;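 active = highest replicate inhibition of at least 50% and at least 75% of replicates reaching 50%; inconclusive = only one of the two criteria met; inactive = both criteria failed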
PKA-R2B act = activates the human PKA-R2B holoenzyme complex; P22694+P31323; PKA-R2B holoenzyme dissociation, Cy5-IP20 fluorescence polarization; R2B truncated from residue 108, S112A mutant; 0% DMSO only, 100% 113 µM cGMP; activation, % at 11.4 µM; 340,000 compounds, 0.079% hits; AID 504700;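 active = activation above a cutoff set at the mean over all compounds plus 3 SD, cut at about 18% in these data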;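 note: higher means more holoenzyme dissociation and a rise in polarization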
SR-BI DiI inh = mouse SR-BI HDL lipid transfer inhibition | Q61009 | ldlA[mSR-BI] CHO cells, DiI-HDL uptake fluorescence, 3 h | inhibition, % at 12.5 µM | 320,000 compounds, 0.96% hits | AID 488896;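 active = mean replicate inhibition of at least 70% and a set share of replicates each scoring 70 or more; inconclusive = meets just one of the two criteria; inactive = fails both criteria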
Target sequence (Q61009 whole entry, looked up): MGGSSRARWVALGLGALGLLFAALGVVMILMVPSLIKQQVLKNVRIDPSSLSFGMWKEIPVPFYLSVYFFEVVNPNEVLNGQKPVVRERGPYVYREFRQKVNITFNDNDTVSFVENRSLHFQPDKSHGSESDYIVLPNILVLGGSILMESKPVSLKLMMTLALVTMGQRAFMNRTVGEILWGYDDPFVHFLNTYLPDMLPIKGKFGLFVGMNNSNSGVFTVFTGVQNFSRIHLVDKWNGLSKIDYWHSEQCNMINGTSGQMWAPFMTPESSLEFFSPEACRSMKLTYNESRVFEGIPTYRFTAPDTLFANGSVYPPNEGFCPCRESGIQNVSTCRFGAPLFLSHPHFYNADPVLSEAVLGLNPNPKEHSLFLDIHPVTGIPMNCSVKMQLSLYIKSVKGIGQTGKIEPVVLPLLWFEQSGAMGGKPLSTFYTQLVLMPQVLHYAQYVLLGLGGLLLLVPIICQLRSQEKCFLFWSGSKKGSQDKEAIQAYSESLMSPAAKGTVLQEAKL
SR-BI uptake up = enhances SR-BI lipid uptake from DiI-HDL. CHO ldlA[mSR-BI] cells, DiI-HDL uptake fluorescence, 3 h; 100 = double the neutral-control signal. activation, % at 12.5 µM. 320,000 compounds, 0.096% hits;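 active = mean replicate activation of at least 60% and every replicate at or above 60%; inconclusive = mean or all-replicate condition met, but not both; inactive = mean below 60% and not all replicates reaching 60%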
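System: CHO ldlA[mSR-BI] cells / Medium: HEPES-buffered (25 mM, pH 7.4) F12 plus 0.5% BSA / Probe or stimulus: labelled HDL, 10 µg/mL / Doses: single compound concentration, delivered by pin transfer / Schedule: 3 h, 37 °C / Measured by: DiI fluorescence, bottom read / Measure: cell-associated DiI fluorescence as measure of HDL uptake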
dFosB act-1 = mouse delta FosB homodimer activation | P13346 | activation, % at 25 µM | AID 493131 | 340,000 compounds, 0.99% hits | purified delta FosB, TAMRA-CDK5 oligo fluorescence polarization; percent of positive-control signal above neutral wells;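 active = mean activation above about 17%, with every replicate also reaching it, limit read from the data, passing the limit was not always enough; inconclusive = only one of the two conditions met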
PKA-R1A activ = PKA-R1A complex activation. 340,000 compounds, 0.083% hits. PKA-R1A dissociation, Cy5-IP20 fluorescence polarization; scaled: DMSO 0%, 113 µM cGMP 100%. P00514+P68181. activation, % at 11.4 µM. AID 504707;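 active = percent activation above the mean of all tested compounds plus 3 SD, cut at about 19% in these data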;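 note: higher means more PKAc released from R1A so a rise in polarization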
dFosB act-2 = enhances mouse delta FosB homodimer binding to DNA. purified delta FosB, TAMRA-CDK5 oligo fluorescence polarization; normalised: neutral wells 0, positive control 100. 2,400 tested, under 10 active. shares compounds with dFosB act-1. activation, % at 24.9 µM. AID 588690;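 active = highest replicate activation at or above 34% and every replicate reaching that threshold; inconclusive = meets only one of the two criteria; inactive = meets neither criterion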;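 note: higher polarization means more probe DNA bound by delta FosB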
Numbers stand for hits; - = inactive; ? = inconclusive; . = no result shown. Hits are enriched below; roughly 2.1% of the tested compounds scored in any of these assays.

SMILES	CDK5 inh	PKA-R2B act	SR-BI DiI inh	SR-BI uptake up	dFosB act-1	PKA-R1A activ	dFosB act-2
C[C@@H]1CN([C@H](C)CO)C(=O)c2cc(Br)cnc2O[C@@H]1CN(C)C(=O)c1ccccc1	.	-	.	.	.	-	.
Cc1cccc(NS(=O)(=O)c2ccc(C)c(C(=O)NCc3ccccn3)c2)c1	-	-	-	-	-	-	.
Cc1ccc(-n2c(SCC(=O)NC3CCS(=O)(=O)C3)nc3ccccc3c2=O)c(C)c1 (configuration not stated)	.	-	.	.	.	-	.
COc1ccc(F)cc1S(=O)(=O)N1CCc2ccccc2C1	.	-	.	.	.	-	.
C/C(=N/NC(=O)CSCc1ccc(Cl)cc1)c1cccc(NC(=O)c2ccccc2)c1	-	-	81	-	38	-	-
CN1/C(=C/C=C(C#N)C#N)C=Cc2ccccc21	-	-	.	.	29	-	-
CCOc1ccc(Oc2ccc(NC(=O)[C@@H](NC(N)=O)[C@@H](C)CC)cc2)cc1	-	-	-	-	31	-	-
CC(C(=O)Nc1cccnc1)C1Sc2ccccc2NC1=O (configuration not stated)	-	-	-	-	-	-	.
CC(=O)Nc1ccc(S(=O)(=O)NCCC(=O)OC(C)C(=O)NC2(C#N)CCCCC2)cc1 (configuration not stated)	-	-	-	-	-	-	.
O=C(/C=C/c1ccccc1Cl)Nc1ccc2c(c1)C(=O)NC2=O	-	-	-	-	19.7	-	-
CC(=O)c1cccc(NS(=O)(=O)c2ccc(N/C=C\C(=O)c3ccc(C)cc3)cc2)c1	-	-	-	-	23	-	-
C=CCNC(=O)c1ccc(Cn2c(=S)[nH]c3cc4c(cc3c2=O)OCO4)cc1	-	-	-	-	34	-	-
O=C(/C=C/NNC(=O)c1cccc(Br)c1)c1cccc(Br)c1	-	-	-	-	-	-	.
COc1ccc(OC)c(-c2cc(C(=O)Nc3sc4c(c3C#N)CCC(C)C4)c3ccccc3n2)c1 (configuration not stated)	-	-	?	-	-	-	.
CCOc1ccc(CCNC(=O)Cn2c(-c3nonc3N)nc3ccccc32)cc1OCC	-	-	-	-	23.7	-	-
COCCN(C(=O)COC(=O)Cc1coc2cc3c(cc12)CCC3)c1c(N)n(Cc2ccccc2)c(=O)[nH]c1=O	-	-	-	-	-	-	.
Cc1ccc(NC(=O)C2CC(=O)N/C(=N/N=C/c3ccco3)S2)cc1 (configuration not stated)	.	-	-	-	-	-	.
COc1ccc(CNC(=O)c2c(O)c3cc(OC)c(OC)cc3[nH]c2=O)cc1OC	-	-	-	-	?	-	.
O=C(COC(=O)Cc1ccc(Cl)cc1)NC1CCCC1	-	-	-	-	-	-	.
CCOc1ccc(OCC)c(NC(=O)c2nnn(CC(=O)Nc3cc(C)cc(C)c3)c2N)c1	-	-	-	-	61	-	-
CN(c1ccccc1)S(=O)(=O)c1nnc(NC(=O)COc2ccccc2)s1	.	-	-	-	20	-	-
CCOC(=O)C1CCN(C(=O)CCCn2nc(C)c3c(C)n(-c4ccc(C)cc4)nc3c2=O)CC1	.	-	-	-	-	-	.
O=C(NCc1csc(-c2cccs2)n1)Nc1cccc(Cl)c1	-	-	-	-	65.6	-	-
CCOc1cc(N2CCOCC2)c(OCC)cc1NS(=O)(=O)c1cc(NC(C)=O)ccc1OC	-	-	.	.	-	-	.
O=C(O)C1C2CCC(C2)C1C(=O)NCc1ccco1 (configuration not stated)	-	-	-	-	-	-	.
CCOc1cc(/C=C(/C#N)c2nc3ccccc3[nH]2)ccc1Oc1ccc([N+](=O)[O-])cn1	-	-	-	-	50	-	-
COc1ccc2oc(-c3ccc(C)c(NC(=O)c4ccc(N5CCOCC5)c([N+](=O)[O-])c4)c3)nc2c1	-	-	-	-	22	-	-
O=C(NNc1ccccc1[N+](=O)[O-])Nc1ccc(Cl)c(Cl)c1	-	-	-	-	29	-	-

High-throughput results deposited in PubChem BioAssay by several laboratories.
